GASC1 inh: KDM4C (human) demethylase inhibition | Q9H3R0 | inhibition, % at 12.5 µM | GST-KDM4C 2-372, H3K9me3 peptide, LANCE TR-FRET | AID 720574 | hit rate 0.15% among 96,000;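 active = mean replicate inhibition above about 25%, with at least 55% of replicates also reaching it, limit read from the data, passing the limit was not always enough; inconclusive = only one of those two conditions met; inactive = neither condition met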
Target sequence (Q9H3R0 2-372 limits assumed): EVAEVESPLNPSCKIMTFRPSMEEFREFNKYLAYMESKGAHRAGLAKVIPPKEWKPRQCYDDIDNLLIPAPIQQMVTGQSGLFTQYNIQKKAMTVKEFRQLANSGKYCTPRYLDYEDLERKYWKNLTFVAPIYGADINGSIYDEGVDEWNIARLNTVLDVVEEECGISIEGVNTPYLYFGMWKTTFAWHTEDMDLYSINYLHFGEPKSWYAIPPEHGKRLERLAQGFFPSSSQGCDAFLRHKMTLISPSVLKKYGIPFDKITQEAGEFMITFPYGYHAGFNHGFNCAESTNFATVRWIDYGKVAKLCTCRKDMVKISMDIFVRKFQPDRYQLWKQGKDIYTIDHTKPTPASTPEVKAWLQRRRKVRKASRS
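Material: N-terminal GST-fused human GASC-1 (KDM4C) fragment, residues 2-372. Input: 10 nM enzyme. Incubation: enzyme reaction 30 min, then detection 60 min, both room temperature. Doses: one test concentration per compound. Read-out basis: inhibition from TR-FRET ratio decrease. Detection: LANCE TR-FRET, excitation 340 nm, emissions 618 and 671 nm.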
IDH1 R132H inh: inhibitors of human IDH1 R132H | inhibition, % at 10 µM | AID 624101 | IDH1 R132H reductase, diaphorase/resazurin fluorescence, 60 min | hit rate 0.18% among 70,000 | O75874; in the data active = inhibition above about 34%; inconclusive = no clear call, values can overlap the other calls; inactive = below about 11%;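 also: 0% = DMSO and 100% = no enzyme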
T cruzi growth-1: blocks T. cruzi growth in NIH3T3 culture; T. cruzi beta-gal in NIH3T3, GalScreen luminescence, 90 h; AID 624255; inhibition, % at 8.34 µM; hit rate 5.9% among 77,000;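 active = mean inhibition above about 93%, with at least 55% of replicates each passing it, limit read from the data, passing the limit was not always enough; inconclusive = only one of those two conditions holds; inactive = neither condition holds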
T cruzi growth-2: blocks T. cruzi growth in NIH3T3 host cells; shares compounds with T cruzi growth-1; T. cruzi beta-gal in NIH3T3, GalScreen luminescence, 90 h; inhibition, % at 8.35 µM; hit rate 72% among 5,600; AID 651739;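 active = mean replicate inhibition above about 95% and at least 55% of replicates individually reaching it, limit read from the data; inconclusive = only one of the two criteria is met; inactive = neither criterion is met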
T cruzi growth-3: inhibitors of T. cruzi proliferation; shares compounds with T cruzi growth-1; T. cruzi beta-gal in NIH3T3, GalScreen luminescence, 90 h; inhibition, % at 2.09 µM; hit rate 21% among 5,600;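 active = mean inhibition above about 95%, with at least 55% of replicates also reaching it, limit read from the data; inconclusive = meets just one of the two conditions; inactive = meets neither condition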;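 also: plate controls were neutral control median for no effect and positive control median for full effect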
NIH3T3 tox: NIH/3T3 (mouse) viability loss; shares compounds with T cruzi growth-1; NIH/3T3 viability, CellTiter-Glo ATP luminescence, 90 h; cytotoxicity (signal decrease), % at 8.35 µM; hit rate 14% among 5,600; AID 651742;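 active = mean signal decrease across replicates above about 35% based on untreated-well scatter, with enough replicates individually passing, limit read from the data; inconclusive = no rule stated though some were filed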;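 also: 0% = median of neutral control wells and 100% = median of positive control wells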
NIH3T3 tox 2: cytotoxicity in mouse NIH/3T3 fibroblasts | NIH/3T3 viability, CellTiter-Glo ATP luminescence, 90 h | inhibition, % at 24.9 µM | hit rate 56% among 5,600 | AID 651744 | shares compounds with T cruzi growth-1;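 active = mean loss of cell viability signal at or above a set limit, and enough replicates individually reaching it; inconclusive = meets only the mean limit or only the replicate share; inactive = meets neither condition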;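 also: 0% = median of neutral control wells and 100% = median of positive control wells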
An asterisk follows results filed as active; ? = inconclusive; / = not tested or not shown. Only a selection was taken, and hits are over-represented in it overall.

SMILES	GASC1 inh	IDH1 R132H inh	T cruzi growth-1	T cruzi growth-2	T cruzi growth-3	NIH3T3 tox	NIH3T3 tox 2
C[C@@H]1CCCCO[C@H](CN(C)Cc2ccncc2)[C@@H](C)CN([C@@H](C)CO)C(=O)c2cc(NS(=O)(=O)c3cccs3)ccc2O1	2.1	5.6	9.4	/	/	/	/
OC[C@@H]1[C@H](c2ccc(/C=C/c3ccccc3)cc2)[C@@H]2CN(Cc3ccncc3)CCCCN12	2.9	/	120.7*	107.2*	?	?	104.0*
CC(C)NC(=O)N(C)C[C@H]1Oc2cc(-c3ccccc3)ccc2S(=O)(=O)N([C@H](C)CO)C[C@H]1C	-1.0	-1.5	56.2	/	/	/	/
CN1C(=O)c2cc(NC(=O)c3ccc(C(F)(F)F)cc3)ccc2OC[C@@H]2O[C@@H](CC(=O)NC3Cc4ccccc4C3)CC[C@H]21	-0.5	/	99.8*	105.8*	48.6	?	43.0*
C[C@H](CO)N1C[C@H](C)[C@@H](CN(C)Cc2ccccn2)Oc2ncc(C#CC3CC3)cc2C1=O	0.4	-0.2	16.5	/	/	/	/
COc1ccc(NC(=O)Nc2ccc3c(c2)C(=O)N([C@@H](C)CO)C[C@@H](C)[C@@H](CN(C)Cc2ccc(Cl)c(Cl)c2)OCCCC[C@@H](C)O3)cc1	0.1	3.1	126.3*	95.7*	113.8*	1.0	4.8
OC[C@@H]1[C@@H](c2ccc(-c3ccccc3F)cc2)[C@H]2CN(Cc3ccncc3)CCCCN12	3.4	/	103.8*	83.1	48.4	29.4	81.5*
C[C@H](CO)N1C[C@H](C)[C@@H](CN(C)Cc2ccc(Cl)c(Cl)c2)Oc2ccc(N(C)C)cc2CC1=O	-0.6	0.2	108.3*	107.0*	93.8	9.9	103.4*
COc1cccc(-c2cc(C(=O)NCc3ccco3)c3cc(C)cc(C)c3n2)c1	/	-0.5	/	/	/	/	/
CCCC#Cc1ccc([C@H]2[C@H]3CN(S(=O)(=O)Cc4ccccc4)CCCCN3[C@H]2CO)cc1	-1.8	/	100.2*	103.8*	81.0	?	76.1*
Cc1cccc(-c2ccc([C@H]3[C@@H](CO)N4CCCCN(C(=O)c5cccnc5)C[C@H]34)cc2)c1	-0.9	/	113.7*	96.4*	74.6	10.2	?
COc1ccccc1C#Cc1ccc2c(c1)O[C@@H](CN(C)Cc1cccnc1)[C@H](C)CN([C@H](C)CO)S2(=O)=O	/	0.0	/	/	/	/	/
C[C@@H]1CN([C@@H](C)CO)C(=O)c2cc(NS(=O)(=O)c3ccc(Cl)cc3)ccc2O[C@@H](C)CCCCO[C@@H]1CN(C)S(=O)(=O)c1ccc(Cl)cc1	-0.6	/	97.9*	100.6*	114.5*	-28.1	13.8
COCC#Cc1ccc2c(c1)O[C@@H](CN(C)Cc1ccccc1F)[C@H](C)CN([C@@H](C)CO)S2(=O)=O	-2.0	-0.2	22.7	/	/	/	/
C[C@H]1CN([C@@H](C)CO)C(=O)c2cc(C#CC3CCCC3)cnc2O[C@@H]1CN(C)S(=O)(=O)c1cccc(F)c1	1.1	/	120.3*	105.2*	47.5	10.7	82.9*
CN(C)CC(=O)N1[C@H](CO)[C@H](c2ccc(C#CC3CCCC3)cc2)[C@@H]1C#N	2.4	-1.9	95.9*	101.5*	107.2*	12.3	8.7
COc1cccc(C#Cc2ccc3c(c2)O[C@@H](CN(C)C(=O)c2ccccn2)[C@@H](C)CN([C@H](C)CO)S3(=O)=O)c1	-1.5	/	?	/	/	/	/
COCC(=O)N1C[C@@H]2[C@H](c3ccccc31)[C@H](CO)N2C(=O)C1CCOCC1	-3.3	/	18.6	/	/	/	/
COc1ccc(C#Cc2cnc3c(c2)C(=O)N([C@@H](C)CO)C[C@H](C)[C@H](CN(C)C(=O)CN(C)C)O3)cc1	-1.4	1.4	28.2	/	/	/	/
COc1ccccc1NC(=O)N1CCCCN2[C@H](C1)[C@H](c1ccc(-c3cccc(C#N)c3)cc1)[C@@H]2CO	-3.0	/	82.0	/	/	/	/
COc1ccc(S(=O)(=O)N(C)C[C@@H]2Oc3c(NC(=O)Nc4cccc5ccccc45)cccc3C(=O)N([C@H](C)CO)C[C@H]2C)cc1	-1.7	2.1	57.7	/	/	/	/
CO[C@@H]1CN(C)C(=O)c2cc(NC(=O)C3CCC3)ccc2OC[C@@H](C)N(C(=O)CN(C)C)C[C@H]1C	0.8	0.0	/	/	/	/	/
C[C@@H]1CN([C@H](C)CO)C(=O)c2cccc(NC(=O)C3CC3)c2O[C@H]1CN(C)C(=O)Nc1ccc(C(F)(F)F)cc1	1.5	1.1	65.6	/	/	/	/
C[C@@H]1CN([C@H](C)CO)C(=O)c2cc(NS(=O)(=O)c3ccccc3)ccc2O[C@@H](C)CCCCO[C@@H]1CN(C)C(=O)NC1CCCCC1	-0.1	/	90.1	/	/	/	/

High-throughput results (PubChem BioAssay)
